Shown are actives, neighbours in structure and some others; about 4.7% of the full set was active somewhere.
MC4R antag cAMP = human MC4R antagonism in cAMP assay. actives 0.48% (n = 360,000). AID 540295. inhibition, % at 6.5 µM. P32245. MC4R-expressing cells, MTII-stimulated cAMP, LANCE TR-FRET;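 active means inhibition above its plate's cutoff, the mean of tested wells on that plate plus 3 SD, cut at about 29% in these data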
Target sequence (P32245 whole entry, looked up): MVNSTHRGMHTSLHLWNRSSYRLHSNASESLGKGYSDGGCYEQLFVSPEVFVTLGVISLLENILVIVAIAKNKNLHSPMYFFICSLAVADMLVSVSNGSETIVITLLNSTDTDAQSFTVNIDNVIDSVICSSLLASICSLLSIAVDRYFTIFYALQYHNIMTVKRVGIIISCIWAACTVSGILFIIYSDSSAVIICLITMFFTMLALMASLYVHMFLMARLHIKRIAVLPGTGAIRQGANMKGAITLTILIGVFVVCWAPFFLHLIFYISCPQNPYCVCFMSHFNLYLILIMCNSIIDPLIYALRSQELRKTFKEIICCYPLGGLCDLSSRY
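Assay system: U2OS cells stably expressing human melanocortin 4 receptor (MC4R) / Dosing: 6.5 µM / Timing: compound 30 min, challenge 1 h, detection 1 h / Measured by: Eu-cAMP/anti-cAMP TR-FRET, emission 671 nm / Replicates: singlicate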
FXN GAA850 act = frataxin GAA850 promoter activation. HEK293 lucGAA850 FXN promoter luciferase reporter, 24 h; percent of 10 µM SAHA response. activation, % at 6 µM. actives 0.56% (n = 360,000). AID 540364;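 active means activation above the average of all compounds screened plus 3 SD, cutoff fixed separately per campaign, cut at about 7.5% in these data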
HTR2A ag = mouse HTR2A agonism via beta-arrestin recruitment | P35363 | CHO-K1 mHTR2A beta-arrestin complementation, luminescence; percent of 30 µM serotonin response | activation, % at 7.6 µM | actives 0.66% (n = 360,000);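 active means activation above a run cutoff, the mean activation of all tested compounds plus 3 SD, cut at about 14% in these data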
MC4R ag barr = human MC4R agonism via beta-arrestin | U2OS MC4R beta-arrestin complementation, luminescence; percent of melanotan II response, DMSO zero | P32245 | AID 540308 | actives 0.98% (n = 360,000) | activation, % at 8.9 µM;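 active means activation above a per-plate cutoff, the mean activation of sample wells on that plate plus 3 SD, cut at about 8% in these data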
AHR activator = human AHR activation. AHR-responsive luciferase reporter cells, luminescence. actives 2.5% (n = 320,000). activation, % at 5 µM. P35869; in the data active means activation above about 47%
Numbers stand for hits; - = inactive; . = no result shown.

SMILES	MC4R antag cAMP	FXN GAA850 act	HTR2A ag	MC4R ag barr	AHR activator
Cc1cc(C)nc(SCC(=O)N/N=C\c2sccc2C)n1	-	-	-	-	63.0
COC(=O)[C@@]12C[C@@H](CC(=O)NCc3ccc(OC)c(OC)c3)C(=O)N(Cc3ccc4c(c3)OCO4)C1=CCC(C)(C)C2	.	.	-	.	.
O=C(CSc1ccccc1F)NC(=O)NC1CCCC1	-	-	-	-	.
CCCCN(C=O)c1c(CC)nc2ccc(C(=O)NCCc3ccccn3)cn12	-	-	-	-	.
Cc1cc(-n2c(C)cc(C(=O)COc3ccc(Cl)cc3C(N)=O)c2C)no1	-	-	-	-	47
CCCc1ccc(-c2cc(C(=O)NN3CCOCC3)c3ccccc3n2)cc1	-	8.3	-	-	-
COc1ccc(NC(=O)CSc2nc3c(c(=O)n2C)SCC3)cc1OC	-	-	-	-	-
C=CC[C@H](CC(=O)N[C@H](CO)Cc1ccccc1)C(=O)N[C@H](COC(=O)[C@@H](CC=C)CC(=O)OC(C)(C)C)Cc1c[nH]c2ccccc12	-	-	-	8.3	-
CCCn1c2ccc(/C(C)=N\O)cc2c2cc(/C(C)=N/O)ccc21	-	-	-	-	48
COc1ccc(N=Nc2cc(C)ccc2O)cc1	-	-	-	-	-
C/C=C/c1cccc(-c2nc(C(=O)N3CCCCC3)cc3c2[C@@H](CCO)N(C(=O)NC(C)C)C3)c1	.	.	-	.	.
CC(=O)N1CCn2c3ccc(C)cc3c3cccc1c32	-	-	-	-	71.4
COc1ccccc1C(=O)N/N=C(\C)c1cccnc1	-	-	-	-	58.5
O=C(COC(=O)c1ccccc1)NCC1COc2ccccc2O1 (centres undefined)	-	-	-	-	.
CN(C)/C=N/c1nc2nccc(-c3cccs3)n2n1	-	-	-	-	74.9
O=C(NCC1CCCCC1)c1ccccc1[N+](=O)[O-]	-	-	-	-	-
COc1cc(C(=O)NC(=S)Nc2ccc(N3CCCC3)cc2)cc(OC)c1OC	-	-	-	-	-
CC1CCN(CC(=O)n2c3c(c4ccccc42)CCCC3)CC1	-	-	-	-	50
O=c1oc2ccccc2n1CSc1nc2ccccc2s1	-	-	-	-	61
CC(C)(C)c1nn(-c2ccccc2)c2[nH]c(=O)c(CNCc3ccco3)cc12	-	-	-	-	-
[O-]/C(=C(\C(=S)Nc1ccccc1F)[n+]1ccccc1)c1ccc(-c2ccccc2)cc1	-	-	-	-	60
Cc1ccc(OCc2ccc(C(=O)NN)o2)c([N+](=O)[O-])c1	-	-	-	-	97
C=CCc1c(C)nc(-c2ccccc2)nc1N/N=C/c1ccccc1	-	-	-	-	-
O=C(N/N=C/c1c(-c2ccccc2)[nH]c2ccccc12)c1cccnc1	-	-	-	-	73
O=C(COc1ccc([N+](=O)[O-])cc1)NNC(=O)Nc1cccc(F)c1	-	-	-	-	-
SMILES	MC4R antag cAMP	FXN GAA850 act	HTR2A ag	MC4R ag barr	AHR activator
COc1cc(C#Cc2c(-c3cncn3C)n(C)c3ccc(-c4ccc(OC)nc4)cc23)cc(OC)c1	-	-	-	-	60
O=C(Nc1ccc(N2CCCCC2)cc1)c1ccc2ccccc2n1	-	-	-	-	63
CCCCOC(=O)/C(=C/c1cn(C)c2ccccc12)NC(=O)c1ccc(OC)cc1	-	-	-	-	81
Oc1ccc2c(c1)oc1cc(O)ccc12	-	-	-	-	-
Cn1cnc2cc(NCc3cccs3)ccc21	-	-	-	-	50
COc1cc(NC(=O)CSCc2ccccc2)c(C(=O)O)cc1OC	-	-	-	-	-
c1ccc(-c2noc(-c3cccnc3)n2)cc1	-	-	-	-	59.0
CCc1nnc(N2C(=O)c3cccc4cccc(c34)C2=O)s1	-	-	-	-	76
Brc1ccc(-c2cn3c(n2)CCc2ccc4cccnc4c2-3)cc1	-	-	-	-	47
Cc1ccc(C)c(OCC(O)CN2CCCCC2C)c1 (centres undefined)	-	-	-	-	48
CC(=O)c1cccc(Nc2nc(-c3cccc([N+](=O)[O-])c3)cs2)c1	-	8.0	-	-	-
Cn1cc(/C=N/NC(N)=S)c2ccccc21	-	-	-	-	-
COc1ccc(-c2nc3ncccc3o2)cc1NC(=O)c1ccco1	-	-	-	-	76
Cc1cccc(-n2c(C)cc(/C=C3\NC(=O)NC3=O)c2C)c1	-	-	-	-	81.5
C=CCn1c(-c2sc3nc(C)cc(C)c3c2N)n[nH]c1=S	-	-	-	-	100.4
CCN(CC)S(=O)(=O)c1ccc(C)c(C)c1	-	-	-	-	-
C=CCc1c(C)nc(-c2ccccc2)nc1N/N=C/c1ccncc1	-	-	-	-	61
O=C(Nc1nccs1)C(Br)C(Br)c1ccccc1 (centres undefined)	-	-	-	-	51.5
CN=c1scc(-c2ccc([N+](=O)[O-])cc2)n1/N=C/c1ccco1	-	-	-	-	-
CCCCN(C(=O)c1cc2c(s1)CCC2)c1c(N)n(CCCC)c(=O)[nH]c1=O	-	-	-	-	-
FC(F)(F)C(F)(F)c1nc2nc(Cl)c(Cl)nc2[nH]1	-	-	-	-	.
Clc1ccc(-c2n[nH]c3c2CCCC3)cc1	-	-	-	-	56
O=C(Nc1nccs1)C(c1ccccc1)N1CCCCC1 (centres undefined)	-	-	-	-	-
CN1CC=C2C(C#N)=C(N)C(C#N)(C#N)C(CCc3ccccc3)C2C1 (centres undefined)	-	-	-	-	56.1
CCOC(=O)C1=C(C)N2C(=C(C#N)[C@@H]1c1ccc(C(=O)OC)cc1)SC[C@@]2(O)C(C)(C)C	33	-	-	-	-
SMILES	MC4R antag cAMP	FXN GAA850 act	HTR2A ag	MC4R ag barr	AHR activator
O=C1CC(=O)Nc2cc(S(=O)(=O)N3CCOc4ccc(Cl)cc43)ccc2N1	-	-	-	-	-
CCN1CCCC1CNC(=O)c1cc2cc(F)ccc2[nH]1 (centres undefined)	-	-	-	-	67
COc1ccc(NC(=O)CC2C(=O)Nc3ccccc3N2CC(=O)N2CCCC2)cc1 (centres undefined)	-	-	-	-	74
COc1ccc(S(=O)(=O)N(C)C[C@@H]2OCCCC[C@@H](C)Oc3ccc(NS(=O)(=O)c4cccs4)cc3C(=O)N([C@H](C)CO)C[C@@H]2C)cc1	-	-	-	-	.
Cc1[nH]nc(-c2ccc(O)cc2O)c1-c1nc2ccccc2s1	-	-	-	-	73
CCN(CC)S(=O)(=O)c1ccc(N2CCN(C)CC2)c(NC(=O)COc2ccc(F)cc2Cl)c1	-	-	-	-	-
COc1ccc(C2=CC(=O)C[C@H](c3ccc4c(c3)OCO4)C2)cn1	-	-	-	-	-
COC(=O)CSc1nc2ccc(NC(=O)c3ccccc3C(=O)N3CCOCC3)cc2s1	-	-	-	-	-
COc1ccc(NC(=O)N(C)C[C@H]2Oc3c(NC(=O)Nc4ccc(C(F)(F)F)cc4)cccc3C(=O)N([C@H](C)CO)C[C@@H]2C)cc1	-	-	23.1	-	-
COc1ccc(NC(=O)[C@@H]2O[C@H](CO)[C@H](O)[C@H](O)[C@H]2O)cc1F	-	-	-	-	.
CCCCOc1ccc(-c2nnc(-c3ccncc3)o2)cc1	-	-	-	-	-

Bioassay records: PubChem BioAssay, The Scripps Research Institute Molecular Screening Center
